Experiments:
[1] = target: T1, Human immunodeficiency virus type 1 integrase (Human immunodeficiency virus 1, UniProt Q7ZJM1); assay: Inhibition of HIV1 integrase strand transfer activity
In short: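 Staged strand transfer assay using complexes preassembled on viral donor DNA with recombinantly expressed HIV-1 integrase. IC50 was reported.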

[2] = target: T1, Human immunodeficiency virus type 1 integrase; assay: Inhibition of HIV1 integrase 3' processing/strand transfer coupled activity
In short: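 In vitro assay with recombinant HIV-1 integrase that recapitulates the staged integration process, measuring coupled 3′-processing and strand transfer. IC50 was reported.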

[3] = tested on: Human immunodeficiency virus 1; assay: Antiviral activity against HIV1 assessed as inhibition of viral spread in infected cells; assay type: functional
In short: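 HIV-1 multiple-cycle replication (viral spread) assay in cell culture. Inhibition was expressed as IC95, and in some cases also as IC50.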

[4] = tested on: Human immunodeficiency virus; assay: Antiviral activity against HIV PIC; assay type: functional, organism-based; details: Human immunodeficiency virus 1, PIC
In short: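 Preintegration complexes were isolated from HIV-1-infected cells and tested for integration activity in vitro. IC50 was reported.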

[5] = target: T1, Human immunodeficiency virus type 1 integrase; assay: Inhibition of disintegration activity of HIV1 intact integrase
In short: (§1)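 Disintegration activity was measured with both full-length HIV-1 integrase and its catalytic core domain (amino acids 50-212). IC50 was reported.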

[6] = target: T1, Human immunodeficiency virus type 1 integrase; assay: Inhibition of disintegration activity of HIV1 integrase catalytic core domain (50 to 212); in short: as §1
[7] = tested on: Human immunodeficiency virus; assay: Antiviral activity against HIV; assay type: functional, organism-based; details: Human immunodeficiency virus 1
[8] = target: T1, Human immunodeficiency virus type 1 integrase; assay: Inhibition of integration activity of HIV1 intact integrase
[9] = Inhibition of HIV1 recombinant gp120/CD4 interaction by ELISA

T1 sequence (Q7ZJM1 whole entry): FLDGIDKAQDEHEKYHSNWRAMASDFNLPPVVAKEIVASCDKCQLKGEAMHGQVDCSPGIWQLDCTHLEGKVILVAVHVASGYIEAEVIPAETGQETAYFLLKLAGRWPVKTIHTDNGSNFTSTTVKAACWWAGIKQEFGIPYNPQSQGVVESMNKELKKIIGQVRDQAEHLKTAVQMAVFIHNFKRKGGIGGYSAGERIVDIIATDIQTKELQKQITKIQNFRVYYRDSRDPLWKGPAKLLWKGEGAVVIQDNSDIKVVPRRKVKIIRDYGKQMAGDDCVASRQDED

Row | Compound | IC50 [1] [µM] | IC50 [2] [µM] | IC95 [3] [µM] | further results
1 | CN(C(=O)[C@H](N)c1cc(Cl)c(O)c(Cl)c1)[C@@H](Cc1ccc(Oc2cc3cc(c2O)-c2cccc4c(c[nH]c24)C[C@@H](N)C(=O)N[C@H](c2cc(Cl)c(O)c(Cl)c2)C(=O)N[C@H]3C(=O)O)cc1)C(=O)O | 86 | 7.8 |  | 
2 | CN1C(=O)[C@@H](c2cc(Cl)c(O)c(Cl)c2)NC(=O)[C@@H]2NC(=O)[C@@H](c3cc(Cl)c(O)c(Cl)c3)NC(=O)[C@H](N)Cc3c[nH]c4c(cccc34)-c3cc2cc(c3O)Oc2ccc(cc2)C[C@H]1C(=O)O | 6 | 0.5 | 7.5 | 
3 | CN[C@@H](Cc1ccc(Oc2cc3cc(c2O)-c2cccc4c(c[nH]c24)C[C@@H](N)C(=O)N[C@H](c2cc(Cl)c(O)c(Cl)c2)C(=O)N[C@H]3C(=O)N[C@@H](C(=O)O)c2cc(Cl)c(O)c(Cl)c2)cc1)C(=O)O | 45 | 3.8 |  | 
4 | CN1C(=O)[C@@H](c2cc(Cl)c(O)c(Cl)c2)NC(=O)[C@@H]2NC(=O)[C@@H](c3cc(Cl)c(O)c(Cl)c3)NC(=O)[C@H](NC(=O)C(=O)c3cc(Cl)c(O)c(Cl)c3)Cc3c[nH]c4c(cccc34)-c3cc2cc(c3O)Oc2ccc(cc2)C[C@H]1C(=O)O | 8 | 0.6 | 5 | 
5 | CN1C(=O)[C@@H](c2cc(Cl)c(O)c(Cl)c2)NC(=O)[C@@H]2NC(=O)[C@@H](c3cc(Cl)c(O)c(Cl)c3)NC(=O)[C@H](NC(=O)C(=O)c3cc(Cl)c(O)c(Cl)c3)Cc3c[nH]c4c(cccc34)-c3cc2cc(c3O)Oc2ccc(cc2)C[C@H]1C(=O)N[C@@H](C(=O)O)c1ccc(O)cc1 [CHLOROPEPTIN] | 5 | 0.4 | 5 | 
6 | CN1C(=O)[C@@H](c2cc(Cl)c(O)c(Cl)c2)NC(=O)[C@@H]2NC(=O)[C@@H](c3cc(Cl)c(O)c(Cl)c3)NC(=O)[C@H](NC(=O)C(=O)c3cc(Cl)c(O)c(Cl)c3)CC3(O)C(=O)Nc4cc(ccc43)-c3cc2cc(c3O)Oc2ccc(cc2)C[C@H]1C(=O)N[C@@H](C(=O)O)c1ccc(O)cc1 (stereo partly drawn) [COMPLESTATIN B] | 12.5 | 1.7 |  | 

Second part, led by results:

Row | IC50 [1] [µM] | IC50 [2] [µM] | Compound | IC95 [3] [µM] | further results
7 | > 100 | 28 | CN[C@@H](Cc1ccc(Oc2cc3cc(c2O)-c2cccc4c(c[nH]c24)C[C@@H](N)C(=O)N[C@H](c2cc(Cl)c(O)c(Cl)c2)C(=O)N[C@H]3C(=O)O)cc1)C(=O)O |  | 
8 | 12.5 | 0.8 | CN1C(=O)[C@@H](c2cc(Cl)c(O)c(Cl)c2)NC(=O)[C@@H]2NC(=O)[C@@H](c3cc(Cl)c(O)c(Cl)c3)NC(=O)[C@H](NC(=O)C(=O)c3cc(Cl)c(O)c(Cl)c3)CC3C(=O)Nc4cc(ccc43)-c3cc2cc(c3O)Oc2ccc(cc2)C[C@H]1C(=O)N[C@@H](C(=O)O)c1ccc(O)cc1 (stereo partly drawn) [COMPLESTATINS A] |  | 
9 | 4 | 0.2 | CN1C(=O)[C@@H](c2cc(Cl)c(O)c(Cl)c2)NC(=O)[C@@H]2NC(=O)[C@@H](c3cc(Cl)c(O)c(Cl)c3)NC(=O)[C@H](NC(=O)C(=O)c3cc(Cl)c(O)c(Cl)c3)Cc3c[nH]c4cc(ccc34)-c3cc2cc(c3O)Oc2ccc(cc2)C[C@H]1C(=O)N[C@@H](C(=O)O)c1ccc(O)cc1 [ISOCOMPLESTATIN] | 5 | IC50 [4]: 3 µM; IC50 [5]: 0.5 µM; IC50 [6]: 0.5 µM; IC50 [7]: 0.2 µM; IC50 [8]: 3 µM; IC50 [9]: 2 µM
